The results in this text go back to ChEMBL document CHEMBL1143201 (Bioorg Med Chem, 2008).

The source made the active and inactive calls. No cut-off for these calls is given here.

Common to all, as to assay type: cell-based
The target in assay [1] is T1, Muscarinic acetylcholine receptor M1 (Homo sapiens, UniProt P11229).
T1 sequence (P11229 whole entry): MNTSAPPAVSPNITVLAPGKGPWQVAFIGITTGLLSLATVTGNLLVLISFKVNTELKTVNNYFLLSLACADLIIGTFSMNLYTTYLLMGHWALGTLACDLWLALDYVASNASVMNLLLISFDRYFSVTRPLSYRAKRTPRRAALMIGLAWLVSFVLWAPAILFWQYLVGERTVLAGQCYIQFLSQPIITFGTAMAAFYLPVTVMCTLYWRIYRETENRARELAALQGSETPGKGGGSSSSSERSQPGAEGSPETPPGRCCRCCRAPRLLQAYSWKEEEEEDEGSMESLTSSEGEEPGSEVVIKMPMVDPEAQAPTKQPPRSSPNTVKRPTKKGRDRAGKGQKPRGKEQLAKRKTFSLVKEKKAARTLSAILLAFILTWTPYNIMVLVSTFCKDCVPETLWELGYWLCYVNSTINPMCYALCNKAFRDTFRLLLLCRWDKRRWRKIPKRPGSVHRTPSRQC
Kind of assay: Displacement of [3H]NMS from human muscarinic M1 receptor expressed in CHO cells in continuous presence of radioligand. An outline of the steps:
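CHO cells stably expressing human M1 receptor, grown in DMEM with 10% bovine calf serum and geneticin, trypsinized 4 days after subculture and washed into Hepes buffer. Cells incubated 1 h at 37 °C with 0.14–0.20 nM [3H]NMS plus increasing analog concentrations. Atropine defined nonspecific binding. Ended by rapid GF/B filtration and ice-cold saline washes, then scintillation counting; pIC50 reported.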

Assay [2] has as its target T1, Muscarinic acetylcholine receptor M1. Kind of assay: (§1) Displacement of [3H]NMS from human muscarinic M1 receptor expressed in CHO cells by wash-resistant binding method. The method, boiled down:
(§2)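 Human M1-transfected CHO cells in Hepes buffer were preincubated with test ligand. Each wash was a ~50-volume buffer dilution and centrifugation, done three times in all. Washed cells were resuspended, given [3H]NMS, and incubated 1 h at 37 °C. Bound radioactivity was then taken by filtration and scintillation counting; pIC50 derived.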

Assay [3] deals with T2, Muscarinic acetylcholine receptor M1 (Homo sapiens) (UniProt P11229).
T2 sequence (whole entry): T1 sequence (P11229 whole entry)
Described as §1. An outline of the steps:
as §2

Assay [4] addresses T2, Muscarinic acetylcholine receptor M1 (Homo sapiens). Kind of assay: (§3) Displacement of [3H]NMS from human muscarinic M1 receptor expressed in CHO cells at pH 6 by wash-resistant binding method. An outline of the steps: (§4)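 Washout paradigm run in binding buffer acidified to pH 6.0, on CHO cells stably carrying human M1 receptor. After ligand preincubation, cells went through three rounds of ~50-volume dilution plus centrifugation, then resuspension with [3H]NMS for 1 h at 37 °C. Residual bound label was measured by filtration and scintillation counting; pIC50 derived.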

Assay [5] addresses T1, Muscarinic acetylcholine receptor M1. Kind of assay: Displacement of [3H]NMS from human muscarinic M1 receptor expressed in CHO cells at pH 8 in continuous presence of radioligand. The method, boiled down:
(§5)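 CHO cells stably transfected with human M1 gene, grown in DMEM with 10% bovine calf serum and geneticin, harvested by mild trypsinization 4 days after subculture, washed in Hepes medium. Buffer acidified to pH 6.0 or set to pH 8.0. Cells incubated 1 h at 37 °C with 0.14–0.20 nM [3H]NMS plus increasing analog concentrations. Nonspecific binding defined with 10 µM atropine. Filtration, saline washes, scintillation counting; pIC50 derived.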

Assay [6] shares this target. Kind of assay: Displacement of [3H]NMS from human muscarinic M1 receptor expressed in CHO cells at pH 6 in continuous presence of radioligand. An outline of the steps: as §5
The target is the same in assay [7]. Kind of assay: Displacement of [3H]NMS from human muscarinic M1 receptor expressed in CHO cells at pH 8 by wash-resistant binding method. An outline of the steps: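 Human M1-transfected CHO cells preincubated with increasing analog concentrations in pH 8.0 buffer. Each wash is ~50 vol buffer dilution then centrifugation, done three times in total. Pellet resuspended in buffer with [3H]NMS for 1 h at 37 °C. Bound radioactivity collected by rapid filtration and scintillation counting. Result expressed as pIC50 of residual inhibition.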

Assay [8] shares this target. The description is as §3. The method, boiled down: as §4

Turning to `CN1CCC=C(c2nsnc2OCCCCCN)C1`, the IC50 is 1.91 µM in assay [1] and 44.7 µM in assay [2].

As for `CNCCCCOc1nsnc1C1=CCCN(C)C1`, the IC50 in assay [1] is 7.08 µM. Besides, the result in assay [3] was inactive.

In the case of `CN1CCC=C(c2nsnc2OCCCCN)C1`, the IC50 in assay [1] is 77.6 µM. For the same compound, the result in assay [3] was inactive.

With `CCCOc1nsnc1C1=CCCN(C)C1`, the 50% inhibitory concentration (IC50) in assay [1] is 0.0525 µM. Moreover, the result in assay [3] was inactive.

On to `CN1CCC=C(c2nsnc2OCCO)C1`, for which, in assay [1], the 50% inhibitory concentration (IC50) is 1.07 µM. Moreover, the result in assay [3] was inactive.

With `CN1CCC=C(c2nsnc2OCC(=O)O)C1`, in assay [1], the half-inhibitory concentration (IC50) was 0.617 µM. The outcome in assay [3] was inactive.

With `CN1CCC=C(c2nsnc2OCCCCn2ccnc2)C1`, the IC50 in assay [1] is 0.871 µM; in assay [5] it was 0.871 µM; in assay [6], 2.29 µM; in assay [7] it was 53.7 µM; in assay [2] it was 52.5 µM. Further, in assay [4], the result was inactive.

With `CN1CCC=C(c2nsnc2OCCCO)C1`, the IC50 in assay [1] was 3.8 µM. For the same compound, in assay [3], the result was inactive.

For the compound `CCOC(=O)CCCCOc1nsnc1C1=CCCN(C)C1`, the IC50 in assay [1] is 0.0589 µM. For the same compound, the outcome in assay [3] was inactive.

As to `CN1CCC=C(c2nsnc2OCCCCO)C1`, in assay [1], the IC50 was 0.309 µM. In addition, the outcome in assay [3] was inactive.

Regarding `CN1CCC=C(c2nsnc2OCCCCCCN)C1`, the IC50 in assay [1] is 0.646 µM; in assay [2], 3.98 µM.

On to `CN1CCC=C(c2nsnc2OCC#Cc2ccccc2)C1`, for which the half-inhibitory concentration (IC50) was 0.0372 µM in assay [1] and 2.14 µM in assay [2].

Take `CN1CCC=C(c2nsnc2OCCCN)C1`: the IC50 in assay [1] was 0.162 µM; in assay [2], 14.8 µM.

For the compound `CN1CCC=C(c2nsnc2OCCCCn2cccc2)C1`, the concentration for half-maximal inhibition (IC50) in assay [1] is 0.275 µM; in assay [8], 39.8 µM; in assay [5], 0.219 µM; in assay [6], 0.407 µM; in assay [7] it was 12 µM; in assay [2], 28.8 µM.

Regarding `CCOc1nsnc1C1=CCCN(C)C1`, in assay [1], the IC50 was 0.141 µM. For the same compound, in assay [3], the outcome was inactive.

`CN1CCC=C(c2nsnc2OCCN)C1`: the IC50 in assay [1] is 1 µM; in assay [2], 110 µM.
